The record followed here is ChEMBL document CHEMBL1128339, “Discovery of 6,11-ethano-12,12-diaryl-6,11-dihydrobenzo[b]quinolizinium cations, a novel class of N-methyl-D-aspartate antagonists” (J Med Chem, 1995).

For one data set, the target named is Glutamate NMDA receptor. Kind of data set: Binding affinity at TCP site of NMDA receptor was determined in rat brain homogenate by [3H]TCP displacement. It is filed as tissue-based.
Data set [1] is filed under the species Mus musculus. Kind of data set: Inhibitory concentration against NMDA-induced cell death in cultured mouse cortical neurons. The class given is functional.
The target of data set [2] is Glutamate NMDA receptor (Rattus norvegicus) (UniProt P35439+Q00959+Q00960+Q00961+Q62645+Q8VHN2+Q9R1M7). Kind of data set: Compound at 10 uM was tested for the inhibition of radioligand [3H]TCP binding to TCP site of NMDA receptor in rat brain homogenate. It is filed as tissue-based.
The nature of data set [3]: LogD value of the compound. It is filed as physicochemical. As to conditions: octanol/water. In outline:
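LogD is the partition coefficient between octanol and pH 7.4 buffer. It was measured instrumentally by an outside laboratory.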

Data set [4] deals with Mus musculus. Kind of data set: NMDA antagonistic activity was evaluated […] in cultured mouse cortical neurons by patch clamp recordings designed to measure closed state binding to NMDA receptor-ionophore complex. The class given is functional.
The subject of data set [5] is Mus musculus. The data set can be described thus: NMDA antagonistic activity was evaluated […] in cultured mouse cortical neurons by patch clamp recordings designed to measure open state binding to NMDA receptor-ionophore complex. The class given is functional.
In data set [6] the test system is Mus musculus. Kind of data set: NMDA antagonistic activity was evaluated […] in cultured mouse cortical neurons by patch clamp recordings designed to measure closed state binding to NMDA receptor-ionophore complex at 100 uM. The class given is functional. In outline: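 Value is the percent inhibition of NMDA-induced current at 100 μM, under closed-channel conditions in mouse cortical neuronal cultures.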

For data set [7], the species on record is Mus musculus. Kind of data set: (§1) Ratio of IC50 value for closed channel binding to that of open channel binding. The class given is functional.
Data set [8] in a line: as §1. It is filed as functional.
A further data set relates to Rattus norvegicus. The data set can be described thus: In vivo anti-ischemic activity was evaluated in a rat middle cerebral artery occlusion/ reperfusion model of focal ischemia at a dose of 6 mg/kg/h for 6.5 hr (iv, infusion). The class given is functional. In outline: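 Rats underwent middle cerebral artery occlusion followed by reperfusion (focal ischemia). The drug was given by continuous intravenous infusion. The read-out was reduction in infarct volume (n = 15).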

Each structure is given as a SMILES string. A value given as a limit tells only on which side of the number the result lay.

With `Clc1cccc(C2(c3cccc(Cl)c3)CC3c4ccccc4C2c2cccc[n+]23)c1` (stereo not drawn), the Ki at Glutamate NMDA receptor was 104 nM.
Still for that read-out and setting: the same measure for `COc1cccc(C2(c3cccc(OC)c3)CC3c4ccccc4C2c2cccc[n+]23)c1` (stereo not drawn): 41 nM.
For the compound `c1coc(C2(c3ccco3)CC3c4ccccc4C2c2cccc[n+]23)c1` (stereo not drawn), in the data set filed under Mus musculus [1], half-maximal inhibition (IC50) was put at 36 nM. In addition, at Glutamate NMDA receptor, affinity was put at a Ki of 1.9 nM.
In data set [2], `c1ccc2c(c1)C1CC(c3ccncc3)(c3ccncc3)C2c2cccc[n+]21` (stereo not drawn) displayed an inhibition of 54%.
In the case of `c1ccc2c(c1)C1CC(c3cc[nH]n3)(c3cc[nH]n3)C2c2cccc[n+]21` (stereo not drawn), in the data set listed under Mus musculus [1], the IC50 came out at 271 nM. Moreover, the Ki on Glutamate NMDA receptor stood at 13 nM.
Regarding `Fc1ccc(C2(c3ccc(F)cc3)CC3c4ccccc4C2c2cccc[n+]23)cc1` (stereo not drawn), the Ki at Glutamate NMDA receptor came to 2210 nM.
Still for that read-out and setting: the same measure for `c1ccc2c(c1)C1CC(c3cncs3)(c3cncs3)C2c2cccc[n+]21` (stereo not drawn): 120 nM.
Consider `CCOC1(OCC)C2c3ccccc3C([n+]3ccccc32)C1(C)C.[Cl-]` (stereo not drawn), for which the logD in [3] was -4.08. Besides, the IC50 is above 100 µM with Mus musculus [4] and 260 nM in the data set on Mus musculus [5]. Moreover, the Inhibition with Mus musculus [6] is -8.5%. Also, the Ratio in the data set filed under Mus musculus [7] is above 384. The same compound had a Ki on Glutamate NMDA receptor of 5.3 nM.
`COc1ccc(C2(c3ccc(OC)cc3)CC3c4ccccc4C2c2cccc[n+]23)cc1` (stereo not drawn) showed a Ki on Glutamate NMDA receptor of 28100 nM.
For `c1ccc(C2(N3CCCCC3)CCCCC2)cc1` [PHENCYCLIDINE], in data set [3] (read-out: logD), the logD was determined as 1.76. The values for the IC50 with Mus musculus [4] and in the data set with Mus musculus [5] were 13.9 µM and 270 nM, respectively. Further, the Ratio in data set [8] worked out at 51.
`c1cncc(C2(c3cccnc3)CC3c4ccccc4C2c2cccc[n+]23)c1` (stereo not drawn): at Glutamate NMDA receptor, the affinity, expressed as Ki, was 2270 nM.
With `C[C@]12N[C@H](Cc3ccccc31)c1ccccc12` [DIZOCILPINE], the logD in [3] (read-out: logD) is 1.79. Moreover, the IC50 turned out to be 67 nM in the data set filed under Mus musculus [1], 5.8 µM in the data set on Mus musculus [4] and 100 nM in the data set on Mus musculus [5].
With `[Cl-].c1ccc2c(c1)C1CC(c3ccoc3)(c3ccoc3)C2c2cccc[n+]21` (stereo not drawn), the logD in data set [3] (read-out: logD) was -3.41. Further, the IC50 in the data set listed under Mus musculus [1] is 39 nM; in the data set with Mus musculus [4] it was above 100 µM; in the data set on Mus musculus [5], 140 nM. For the same compound, the Inhibition in the data set on Mus musculus [6] is 12%. Besides, the Ratio in the data set listed under Mus musculus [7] is above 700. This compound also came in with a Ki at Glutamate NMDA receptor of 1.8 nM. In addition, the inhibition in vivo at 6 mg/kg/h with Rattus norvegicus is 50%.
For `c1ccc(C2(c3ccccc3)CC3c4ccccc4C2c2cccc[n+]23)cc1` (stereo not drawn), it took 197 nM to reach half-maximal inhibition in the data set filed under Mus musculus [1] (IC50). The compound also came in with a Ki at Glutamate NMDA receptor of 8.2 nM.
For the compound `c1ccc2c(c1)C1CC(c3cocn3)(c3cocn3)C2c2cccc[n+]21` (stereo not drawn), at Glutamate NMDA receptor, the Ki amounted to 93 nM.
Still for that read-out and setting: as for `c1ccc2c(c1)C1CC(c3ncc[nH]3)(c3ncc[nH]3)C2c2cccc[n+]21` (stereo not drawn), the figure is 1670 nM.
Compound `Brc1ccc(C2(c3ccc(Br)cc3)CC3c4ccccc4C2c2cccc[n+]23)cc1` (stereo not drawn) had an inhibition in [2] of 22%.
Compound `c1csc(C2(c3cccs3)CC3c4ccccc4C2c2cccc[n+]23)c1` (stereo not drawn) had a concentration for half-maximal inhibition (IC50) in the data set listed under Mus musculus [1] of 23 nM. Also, the Ki on Glutamate NMDA receptor is 2.1 nM.
The corresponding values for `c1ccc2c(c1)C1CC(c3ccsc3)(c3ccsc3)C2c2cccc[n+]21` (stereo not drawn) are 45 nM and 1.8 nM.
As to `c1ccc2c(c1)C1CC(c3cc[nH]c3)(c3cc[nH]c3)C2c2cccc[n+]21` (stereo not drawn), the IC50 in the data set listed under Mus musculus [1] was determined as 30 nM. Also, the affinity at Glutamate NMDA receptor, expressed as Ki, was 3.1 nM.
Turning to `Clc1ccc(C2(c3ccc(Cl)cc3)CC3c4ccccc4C2c2cccc[n+]23)cc1` (stereo not drawn), in [2], the inhibition came out at 45%.
Compound `c1ccc2c(c1)C1CC(c3nccs3)(c3nccs3)C2c2cccc[n+]21` (stereo not drawn) displayed an inhibition constant (Ki) at Glutamate NMDA receptor of 17 nM.
On the same count and under the same terms, the same measure for `c1ccc(C2(c3ccccn3)CC3c4ccccc4C2c2cccc[n+]23)nc1` (stereo not drawn): 8.4 nM; for `Brc1cccc(C2(c3cccc(Br)c3)CC3c4ccccc4C2c2cccc[n+]23)c1` (stereo not drawn): 185 nM.
